According to ChEMBL document CHEMBL3232876, “Novel R-(+)-limonene-based thiosemicarbazones and their antitumor activity against human tumor cell lines” (Eur J Med Chem, 2014):
Values belong to the molecule of their own block, whether it stands above or below them.

Key:
786-0 = experiment: Growth inhibition of human 786-0 cells after 48 hrs by sulforhodamine B assay; type: functional; details: 786-0, 48 h
Summary of the method: (§1)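 Tumour lines from NCI and Vero from the Rio de Janeiro Cell Bank, grown in RPMI 1640 with 5% fetal bovine serum, with penicillin:streptomycin added to experimental cultures. Each compound was tested at four 10-fold dilutions; sulforhodamine B staining at time zero and 48 h. Proliferation was calculated against T0 and drug-free controls, and GI50 came from sigmoidal regression of the concentration-response curves. Representative experiment in triplicate.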

[1] = (§2) Growth inhibition of African green monkey Vero cells after 48 hrs by sulforhodamine B assay; type: cell-based; details: chlorocebus sabaeus, Vero cells; summary of the method: as §1
Vero = experiment: as §2; type: cell-based; details: chlorocebus sabaeus, vero, 48 h; summary of the method: as §1
NCI-H460 = experiment: Growth inhibition of human NCI-H460 cells after 48 hrs by sulforhodamine B assay; type: functional; details: NCI-H460, 48 h; summary of the method: as §1
U-251 = experiment: Growth inhibition of human U251 cells after 48 hrs by sulforhodamine B assay; type: functional; details: U-251, 48 h; summary of the method: as §1
MCF7 = experiment: Growth inhibition of human MCF7 cells after 48 hrs by sulforhodamine B assay; type: functional; details: MCF7, 48 h; summary of the method: as §1
[2] = Growth inhibition of human OVCAR3 cells after 48 hrs by sulforhodamine B assay; type: functional; details: OVCAR-3, 48 h; summary of the method: as §1
K562 = experiment: Growth inhibition of human K562 cells after 48 hrs by sulforhodamine B assay; type: functional; details: K562, 48 h; summary of the method: as §1
PC-3 = experiment: Growth inhibition of human PC3 cells after 48 hrs by sulforhodamine B assay; type: functional; details: PC-3, 48 h; summary of the method: as §1
[3] = Growth inhibition of human NCI-ADR-RES cells after 48 hrs by sulforhodamine B assay; type: functional; summary of the method: as §1
HT-29 = experiment: Growth inhibition of human HT-29 cells after 48 hrs by sulforhodamine B assay; type: functional; details: HT-29, 48 h; summary of the method: as §1
[4] = Growth inhibition of human UACC62 cells after 48 hrs by sulforhodamine B assay; type: functional; details: UACC-62, 48 h; summary of the method: as §1

- GI50 (786-0): > 100 µM
- GI50 (NCI-H460): > 100 µM
- GI50 (U-251): > 100 µM
- GI50 (MCF7): > 100 µM
- GI50 (K562): > 100 µM
- GI50 (PC-3): < 0.04 µM
- GI50 (HT-29): > 100 µM
SMILES: CC1=CC[C@H](C(C)(C)NC(=S)N/N=C/c2ccc(F)cc2)CC1
- TGI (786-0): > 100 µM
- GI50 at 48 h [1]: > 100 µM
- TGI (Vero): > 100 µM
- TGI (NCI-H460): > 100 µM
- TGI (U-251): > 100 µM
- GI50 [4]: > 100 µM
- TGI [4]: > 100 µM
- TGI (MCF7): > 100 µM
- GI50 [2]: > 100 µM
- TGI [2]: > 100 µM
- TGI (K562): > 100 µM
- TGI (PC-3): < 0.9 µM
- GI50 [3]: > 100 µM
- TGI [3]: > 100 µM
- TGI (HT-29): > 100 µM

- GI50 (786-0): > 100 µM
- GI50 (NCI-H460): > 100 µM
- GI50 (U-251): > 100 µM
- GI50 (MCF7): > 100 µM
- GI50 (K562): > 100 µM
- GI50 (PC-3): 0.6 µM
- GI50 (HT-29): > 100 µM
SMILES: CC1=CC[C@H](C(C)(C)NC(=S)N/N=C/c2ccc(O)cc2)CC1
- TGI (786-0): > 100 µM
- GI50 at 48 h [1]: > 100 µM
- TGI (Vero): > 100 µM
- TGI (NCI-H460): > 100 µM
- TGI (U-251): > 100 µM
- GI50 [4]: > 100 µM
- TGI [4]: > 100 µM
- TGI (MCF7): > 100 µM
- GI50 [2]: > 100 µM
- TGI [2]: > 100 µM
- TGI (K562): > 100 µM
- TGI (PC-3): 53.8 µM
- GI50 [3]: 82.1 µM
- TGI [3]: > 100 µM
- TGI (HT-29): > 100 µM

- GI50 (786-0): 12.9 µM
- GI50 (NCI-H460): > 100 µM
- GI50 (U-251): 11.7 µM
- GI50 (MCF7): 14.8 µM
- GI50 (K562): 1.9 µM
- GI50 (PC-3): 0.3 µM
- GI50 (HT-29): < 0.04 µM
SMILES: COc1cc(/C=N/NC(=S)NC(C)(C)[C@H]2CC=C(C)CC2)ccc1O
- TGI (786-0): 35.4 µM
- GI50 at 48 h [1]: 19.7 µM
- TGI (Vero): 91.8 µM
- TGI (NCI-H460): > 100 µM
- TGI (U-251): 32.6 µM
- GI50 [4]: 14.7 µM
- TGI [4]: 42.3 µM
- TGI (MCF7): 63.9 µM
- GI50 [2]: 53.5 µM
- TGI [2]: > 100 µM
- TGI (K562): 85.2 µM
- TGI (PC-3): 8.3 µM
- GI50 [3]: 23.9 µM
- TGI [3]: > 100 µM
- TGI (HT-29): < 0.7 µM

Further lines, the molecule ahead of its results:

SMILES: C=C(C)[C@H]1CC=C(C)CC1 [D-LIMONENE]
- GI50 (786-0): > 100 µM
- TGI (786-0): > 100 µM
- GI50 at 48 h [1]: > 100 µM
- TGI (Vero): > 100 µM
- GI50 (NCI-H460): > 100 µM
- TGI (NCI-H460): > 100 µM
- GI50 (U-251): > 100 µM
- TGI (U-251): > 100 µM
- GI50 (MCF7): > 100 µM
- TGI (MCF7): > 100 µM
- GI50 [2]: > 100 µM
- TGI [2]: > 100 µM
- GI50 (K562): 23.9 µM
- TGI (K562): > 100 µM
- GI50 (PC-3): > 100 µM
- TGI (PC-3): > 100 µM
- GI50 [3]: > 100 µM
- TGI [3]: > 100 µM
- GI50 (HT-29): > 100 µM
- TGI (HT-29): > 100 µM

SMILES: CC1=CC[C@H](C(C)(C)NC(=S)NN)CC1
- GI50 (786-0): > 100 µM
- TGI (786-0): > 100 µM
- GI50 at 48 h [1]: 49.5 µM
- TGI (Vero): > 100 µM
- GI50 (NCI-H460): 42 µM
- TGI (NCI-H460): > 100 µM
- GI50 (U-251): 0.2 µM
- TGI (U-251): 10.1 µM
- GI50 (MCF7): 0.9 µM
- TGI (MCF7): 46.7 µM
- GI50 [2]: 41.9 µM
- TGI [2]: > 100 µM
- GI50 (K562): > 100 µM
- TGI (K562): > 100 µM
- GI50 (PC-3): 44.5 µM
- TGI (PC-3): > 100 µM
- GI50 [3]: 39.3 µM
- TGI [3]: > 100 µM
- GI50 (HT-29): 60.1 µM
- TGI (HT-29): > 100 µM

SMILES: CC(=O)O[C@H]1C(=O)[C@@]2(C)[C@H]([C@H](OC(=O)c3ccccc3)[C@]3(O)C[C@H](OC(=O)[C@H](O)[C@@H](NC(=O)c4ccccc4)c4ccccc4)C(C)=C1C3(C)C)[C@]1(OC(C)=O)CO[C@@H]1C[C@@H]2O [PACLITAXEL]
- GI50 (786-0): 0.02 µM
- TGI (786-0): 0.8 µM
- GI50 at 48 h [1]: 0.03 µM
- GI50 (NCI-H460): 0.1 µM
- TGI (NCI-H460): 0.08 µM
- GI50 (U-251): 0.003 µM
- TGI (U-251): 0.1 µM
- GI50 [4]: 0.01 µM
- TGI [4]: 0.5 µM
- GI50 (MCF7): 0.005 µM
- TGI (MCF7): 0.4 µM
- GI50 [2]: 0.2 µM
- TGI [2]: < 0.03 µM
- GI50 (K562): 0.1 µM
- TGI (K562): 0.1 µM
- GI50 (PC-3): < 0.1 µM
- TGI (PC-3): < 0.03 µM
- GI50 [3]: 0.04 µM
- TGI [3]: 0.4 µM
- GI50 (HT-29): 0.001 µM
- TGI (HT-29): < 0.03 µM
